The values below come from ChEMBL document CHEMBL1131524, “Azapeptides as inhibitors and active site titrants for cysteine proteinases” (J Med Chem, 1998).

Experiment [1] has as its target T1, Papain (Carica papaya) (UniProt P00784).
T1 sequence (whole entry): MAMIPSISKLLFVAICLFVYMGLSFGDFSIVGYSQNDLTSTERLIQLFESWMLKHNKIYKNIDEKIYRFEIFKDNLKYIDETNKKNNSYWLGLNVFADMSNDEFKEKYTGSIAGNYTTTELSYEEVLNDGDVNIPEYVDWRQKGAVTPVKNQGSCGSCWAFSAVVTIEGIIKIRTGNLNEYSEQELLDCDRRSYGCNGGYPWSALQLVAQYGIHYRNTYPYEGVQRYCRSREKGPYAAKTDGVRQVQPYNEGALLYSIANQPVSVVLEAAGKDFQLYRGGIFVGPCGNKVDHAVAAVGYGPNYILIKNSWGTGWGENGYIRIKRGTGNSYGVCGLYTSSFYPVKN
The experiment is described as follows: Specificity constant is determined from the ratio of the inactivation rate constants (Kcat/Km)of the papain.

The target of experiment [2] is Cathepsin B (Bos taurus) (UniProt P07688). The experiment is described as follows: Specificity constant is determined from the ratio of the inactivation rate constants (Kcat/Km)of the cathepsin B.
Experiment [3] concerns the target T1, Papain (Carica papaya). Description: Specificity constant is determined from the ratio of the inactivation rate constants (Kcat/Km)of the papain.
Experiment [4] addresses T1, Papain (Carica papaya). The experiment is described as follows: The apparent second-order rate constant for inactivation of papain enzyme. Apparent rate constant was determined from repeats of Kobs vs [I] using at least 5 values of [I]. In outline: (§1)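 Papain purified from mercuripapain on Hg-Sepharose, then activated with L-cysteine for 15 min at room temperature in 50 mM K2HPO4, 1 mM EDTA, pH 6.3. Assays used 50 μM Cbz-Gly-ONp in buffer with 20% CH3CN, followed at 340 nm and corrected for spontaneous hydrolysis. Analysis was by Kitz–Wilson, with kobsd taken from slopes of semilog activity-versus-time plots.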

Experiment [5] concerns the target Cathepsin B (Bos taurus) (UniProt P07688). Description: The apparent second-order rate constant for inactivation of bovine cathepsin B enzyme. Apparent rate constant was determined from repeats of Kobs vs [I] using at least 5 values of [I], where I=0.95 mM. The method in brief:
(§2)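 Bovine spleen cathepsin B was activated with 10 mM dithiothreitol, and its active concentration was set by E-64 titration. Assays ran in 25 mM sodium acetate, 1 mM EDTA, pH 5.3, with 20% CH3CN and 80 μM Cbz-Lys-ONp, monitored at 326 nm. Inactivation was analysed by Kitz–Wilson, with kobsd from semilog plots of activity versus time.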

Experiment [6] has the same target. Description: The apparent second-order rate constant for inactivation of bovine cathepsin B enzyme. Apparent rate constant was determined from repeats of Kobs vs [I] using at least 5 values of [I]. In outline: as §2
Experiment [7] addresses T1, Papain (Carica papaya). The experiment is described as follows: Specificity constant is determined from the ratio of the inactivation rate constants (Kcat/Km)of the papaine.
Experiment [8] concerns the target Cathepsin B (Bos taurus) (UniProt P07688). Description: The apparent second-order rate constant for inactivation of bovine cathepsin B enzyme. Apparent rate constant was determined from repeats of Kobs vs [I] using at least 5 values of [I], where I=0.2 mM. The method in brief: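 Bovine spleen cathepsin B, activated with 10 mM dithiothreitol, in 25 mM sodium acetate pH 5.3 with 1 mM EDTA and 20% CH3CN (v/v). Substrate 80 μM Cbz-Lys-ONp; hydrolysis followed at 326 nm (Δε 9060 M⁻¹ cm⁻¹). Enzyme concentration set by E-64 titration. Kitz–Wilson analysis: k_obsd from slopes of semilog plots of activity vs time.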

The target in experiment [9] is T1, Papain (Carica papaya). The experiment is described as follows: The apparent second-order rate constant for inactivation of papain enzyme. Apparent rate constant was determined from repeats of Kobs vs [I] using at least 5 values of [I] where I=0.95 mM. In outline: as §1

Regarding `C[C@H](NC(=O)OCc1ccccc1)C(=O)Oc1ccc([N+](=O)[O-])cc1`, the k cat/Km in [1] turned out to be 800000 M⁻¹ s⁻¹; in [2], 450000 M⁻¹ s⁻¹.
As to `NCCCC[C@H](NC(=O)OCc1ccccc1)C(=O)Oc1ccc([N+](=O)[O-])cc1`, the k cat/Km in [3] stood at 853000 M⁻¹ s⁻¹; in experiment [2], 776000 M⁻¹ s⁻¹.
As for `CC(=O)N[C@@H](Cc1ccccc1)C(=O)NN(C)C(=O)OCC(Cl)(Cl)Cl`, the k2/Ki in experiment [4] is 12 M⁻¹ s⁻¹. Moreover, the kobs/[I] in [5] came to 0.34 M⁻¹ s⁻¹.
For the molecule `CC(=O)N[C@@H](Cc1ccccc1)C(=O)NNC(=O)Nc1ccc([N+](=O)[O-])cc1`, the figures for the k2/Ki in experiment [6] and in experiment [4] were 0 M⁻¹ s⁻¹ and 1 M⁻¹ s⁻¹, respectively.
Regarding `CC(=O)N[C@@H](Cc1ccccc1)C(=O)N/N=C(/N)S`, the k2/Ki in experiment [4] came to 0.03 M⁻¹ s⁻¹.
For `COC(=O)NNC(=O)[C@H](Cc1ccccc1)NC(C)=O`, in experiment [4], the k2/Ki was 19 M⁻¹ s⁻¹.
As for `CC(=O)N[C@@H](Cc1ccccc1)C(=O)NNC(N)=O`, the k2/Ki in [6] worked out at 0 M⁻¹ s⁻¹; in experiment [4] it was 4 M⁻¹ s⁻¹.
`CC(=O)N[C@@H](Cc1ccccc1)C(=O)NNC(=O)OCC(Cl)(Cl)Cl`: the k cat/Km in [7] amounted to 11800 M⁻¹ s⁻¹; in [2], 730 M⁻¹ s⁻¹. For the same molecule, the figures for the k2/Ki in [6] and in [4] were 730 M⁻¹ s⁻¹ and 11800 M⁻¹ s⁻¹, respectively.
Take `O=C(N[C@@H](Cc1ccccc1)C(=O)Oc1ccc([N+](=O)[O-])cc1)OCc1ccccc1`: the k cat/Km worked out at 120000 M⁻¹ s⁻¹ in experiment [1] and 80000 M⁻¹ s⁻¹ in experiment [2].
Regarding `CC(=O)N[C@@H](Cc1ccccc1)C(=O)NN(C)C(=O)Oc1ccccc1`, the k obs / 1 in experiment [8] turned out to be 18. Further, the k cat/Km in experiment [7] turned out to be 110 M⁻¹ s⁻¹; in experiment [2], 18 M⁻¹ s⁻¹. For the same molecule, in [4], the k2/Ki was found to be 110 M⁻¹ s⁻¹.
On to `CC(=O)N[C@@H](Cc1ccccc1)C(=O)NNC(=O)Oc1ccc([N+](=O)[O-])cc1`, for which, in experiment [4], the k2/Ki was greater than 70000 M⁻¹ s⁻¹.
For the molecule `CC(=O)N[C@@H](Cc1ccccc1)C(=O)NNC(=O)OCc1ccccc1`, the results for the k2/Ki in experiment [6] and in experiment [4] were 310 M⁻¹ s⁻¹ and 30500 M⁻¹ s⁻¹, respectively.
As for `CCOC(=O)NNC(=O)[C@H](Cc1ccccc1)NC(C)=O`, in experiment [4], the k2/Ki amounted to 47 M⁻¹ s⁻¹.
Turning to `CC(=O)N[C@@H](Cc1ccccc1)C(=O)NNC(=O)Oc1ccccc1`, the values for the k cat/Km in experiment [7] and in experiment [2] were 67600 M⁻¹ s⁻¹ and 7730 M⁻¹ s⁻¹, respectively. Besides, the k2/Ki in experiment [6] was found to be 7730 M⁻¹ s⁻¹; in experiment [4] it was 67600 M⁻¹ s⁻¹.
For the molecule `CC(=O)N[C@@H](Cc1ccccc1)C(=O)NNC(=O)OCCBr`, the k2/Ki in experiment [6] was found to be 90 M⁻¹ s⁻¹; in experiment [4], 1250 M⁻¹ s⁻¹.
On to `COC(=O)N(C)NC(=O)[C@H](Cc1ccccc1)NC(C)=O`, for which the k2/Ki in experiment [4] was 0.05 M⁻¹ s⁻¹.
Regarding `CCOC(=O)N(C)NC(=O)[C@H](Cc1ccccc1)NC(C)=O`, the k2/Ki in experiment [4] turned out to be 0.05 M⁻¹ s⁻¹.
Take `CC(=O)N[C@@H](Cc1ccccc1)C(=O)NNC(=O)OCCCl`: the k2/Ki in experiment [6] was determined as 54 M⁻¹ s⁻¹; in [4] it was 1150 M⁻¹ s⁻¹.
On to `CC(=O)N[C@@H](Cc1ccccc1)C(=O)NNC(=O)OCC(C)C`, for which the k2/Ki in experiment [4] turned out to be 55 M⁻¹ s⁻¹.
On to `CC(=O)N[C@@H](Cc1ccccc1)C(=O)NN(Cc1ccccc1)C(=O)Oc1ccccc1`, for which the kobs/[I] in experiment [9] is 0.3 M⁻¹ s⁻¹; in experiment [5] it was less than 0.2 M⁻¹ s⁻¹.
